Compounds with a hit are over-represented: about 1.4% of the library has one in this group of screens.
Arrestin-AP2 inh = blocks beta-arrestin peptide binding to AP2 adaptin; inhibition, % at 10 µM; FITC-arrestin peptide / GST-AP2 beads, flow cytometry; AP2 beta2 appendage carries R879A mutation; AID 504490; 340,000 compounds, 0.31% hits;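 active means inhibition above a set limit, near 3 SD of compounds lacking own fluorescence, cut at about 54% in these data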
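System: GST-AP2 R879A bound to glutathione beads, E. coli-expressed. Also added: 50 nM FITC-arrestin peptide. Schedule: compound with beads 12 min RT, then probe 1 h RT. Signal: bead flow cytometry, FITC channel. Read-out basis: percent response.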
DDE Tn6 FP inh = DD(E)-Tn6 binding inhibition, primary FP screen | P02675 | Fibrin DD(E) TRITC-Tn6 fluorescence polarization displacement | inhibition, % at 8.3 µM | 370,000 compounds, 0.21% hits | AID 720509;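 active means inhibition above a per-campaign cutoff: mean of compounds within control limits plus 3 SD, cut at about 15% in these data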
Tn7 DDE FP = disrupts Tn7 cyclic peptide binding to fibrin D-Dimer-E complex; inhibition, % at 8.3 µM; 370,000 compounds, 0.13% hits; FP displacement of FITC-Tn7 peptide from fibrin DD(E); 0% = median of compound wells per plate;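 active means inhibition above the mean of compounds falling within the control limits plus 3 SD of them, cut at about 14% in these data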
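Also added: labelled Tn7 tracer, 0.1 µM; Assay system: human fibrin DD(E) protein; Amount: 2 µM fibrin DD(E); Schedule: 10 min compound pre-incubation, 3 h probe incubation at room temperature; Repeats: one replicate per compound; Read-out basis: percent inhibition; Measured by: fluorescence polarization of the labelled Tn7 tracer.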
CAL PDZ FP-1 = blocks peptide binding to human CAL PDZ domain; Q9HD26; purified CAL PDZ, TMR-peptide fluorescence polarization, 1 h; inhibition, % at 20 µM; 330,000 compounds, 0.02% hits; AID 504414;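 active means highest replicate inhibition of at least 40%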
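Test system: purified CerCALP PDZ construct; Compound dosing: one concentration, 20 µM compound; Also added: TMR-labelled reporter peptide T*-PRC34 bound in PDZ groove; Read-out: inhibition from polarization loss; Controls: unlabelled peptide and DMSO controls; Signal: FP readout, S and P plane fluorescence; Incubation: 1 h at RT.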
CAL PDZ FP-2 = CAL PDZ (human) peptide binding inhibition. purified CAL PDZ, TMR-peptide fluorescence polarization, 1 h. AID 602252. inhibition, % at 24.9 µM. 300,000 compounds, 0.92% hits. Q9HD26;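 active means mean inhibition of at least 30% with at least half of replicates also reaching 30%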
Arr AP2 CP1 = human beta-arrestin and AP2 interaction inhibition, cherry pick | AID 504908 | 1,300 compounds, 2% hits | shares compounds with Arrestin-AP2 inh | inhibition, % at 10 µM | GST-AP2 beads, FITC arrestin peptide binding, flow cytometry; GST-fused beta2-adaptin appendage, R879A mutant;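 active means inhibition above a set limit, roughly 3 SD of non-fluorescent compound noise, cut at about 38% in these data; inactive means inhibition at or below that limit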;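 further: loss of bead fluorescence from 50 nM FITC arrestin peptide bound to appendage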
GST GSH counter = counter-screen for beta-arrestin AP2 inhibitors: GST-GSH bead binding; shares compounds with Arrestin-AP2 inh; GST-fluorescein binding to GSH beads, fluorescence; inhibition, % at 10 µM; 1,300 compounds, 2% hits;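 active means inhibition above 50%, about 3 SD of the inhibition seen with non-fluorescent compounds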;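 further: fluorescein maleimide labelled GST captured on 4 micron glutathione beads; higher means more loss of bead fluorescence from quenching or blocked binding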
Each line names hits and unclear results; the compound was inactive in the other large screens (follow-up assays come after a bar, where shown).

O=C(COc1ccc(F)cc1Cl)Nc1cccc(S(=O)(=O)N2CCCCCC2)c1	none
COCC(=O)Nc1nc2n(n1)C(c1ccc(Cl)cc1)CC(c1ccc(OC)cc1)N2 (stereo not given)	Arrestin-AP2 inh 80 | Arr AP2 CP1 inactive | GST GSH counter inactive
CCc1ccc(-c2cc(C(=O)N/N=C/c3ccco3)[nH]n2)cc1	none
Cc1cc(S(=O)(=O)N2CCCCC2)ccc1OCC(=O)Nc1ccccc1	none
COc1ccc(C(=O)OCCN(C)C2CN(Cc3cn(Cc4ccccc4Cl)nn3)S(=O)(=O)C2)cc1OC (stereo not given)	none (no result: Arrestin-AP2 inh, CAL PDZ FP-1, CAL PDZ FP-2)
Cc1ccnn1CCC(=O)N1CCCC(Nc2ccc(C(C)C)cc2)C1 (stereo not given)	none (no result: Arrestin-AP2 inh, CAL PDZ FP-1, CAL PDZ FP-2)
Cn1cccc1C(=O)NC(=O)CSc1cccc[n+]1[O-]	none (no result: CAL PDZ FP-2)
COC(=O)c1ccc(CN2CCC(Oc3cccc(C(=O)N4CCOCC4)c3)CC2)cc1	Arrestin-AP2 inh 70 | Arr AP2 CP1 inactive | GST GSH counter inactive
O=C(CN1C(=O)CS/C1=C\c1nc(-c2ccc(Cl)cc2)cs1)Nc1cccnc1Cl	Arrestin-AP2 inh 60.8 | Arr AP2 CP1 inactive | GST GSH counter inactive
CN1CCCN(C(=O)CN2C(=O)CC(C)(C)S(=O)(=O)c3ccccc32)CC1	none (no result: Arrestin-AP2 inh, CAL PDZ FP-1, CAL PDZ FP-2)
CNC(=O)c1cc(S(=O)(=O)N2CC(C)OC(C)C2)ccc1N1CCOCC1 (stereo not given)	none
COc1cc2c(cc1NC(=S)NC(=O)c1c(OC)cccc1OC)oc1ccccc12	none
O=C(N/N=C/c1ccco1)c1cc(-c2ccc3ccccc3c2)n[nH]1	Arrestin-AP2 inh 55.7 | Arr AP2 CP1 inactive | GST GSH counter inactive
O=C1N/C(=C/c2cccn2-c2ccc(F)cc2)C(=O)N1Cc1ccccc1F	Arrestin-AP2 inh 105 | Arr AP2 CP1 inactive | GST GSH counter inactive
C=C(C)[C@@H]1CC=C(CN2CCN(Cc3ccccc3)CC2)CC1	Arrestin-AP2 inh 60 | Arr AP2 CP1 inactive | GST GSH counter inactive
CCOC(=O)Cn1c(=NC(=O)c2cccs2)sc2cc(C(=O)OC)ccc21	Arrestin-AP2 inh 106 | Arr AP2 CP1 inactive
COc1ccccc1CCNC(=O)C1CCC(=O)N(Cc2ccccc2OC)C1 (stereo not given)	Arrestin-AP2 inh 66 | Arr AP2 CP1 inactive | GST GSH counter inactive
Cc1ccnn1CCC(=O)N1CCCC(Nc2ccc(F)c(F)c2)C1 (stereo not given)	Arrestin-AP2 inh 67 | Arr AP2 CP1 inactive | GST GSH counter inactive
Cc1c(Cl)cccc1NC(=O)Nc1cccnc1	none
O=C(NN1CCOCC1)c1cccc(Cl)c1	Arrestin-AP2 inh 71.0 | Arr AP2 CP1 inactive | GST GSH counter inactive
COc1cc(C)c(S(=O)(=O)NCc2ccc3c(c2)OCO3)cc1C	none
CCOC(=O)c1oc2cc(O)ccc2c(=O)c1-c1ccccc1OC	none
CCCCNC(=O)Cn1nc([N+](=O)[O-])c([N+](=O)[O-])c1C	Arrestin-AP2 inh 69 | Arr AP2 CP1 inactive | GST GSH counter inactive
COCCN(C(=O)c1ccc(-c2ccc(Cl)cc2)o1)c1c(N)n(CC(C)C)c(=O)[nH]c1=O	none
CN(CCc1ccccc1)C(=O)c1cc2ccccn2n1	none (no result: Arrestin-AP2 inh, CAL PDZ FP-1, CAL PDZ FP-2)
COc1cc(NC(=O)C2CCCN(S(=O)(=O)c3ccccc3[N+](=O)[O-])C2)cc(OC)c1 (stereo not given)	none (no result: Arrestin-AP2 inh, CAL PDZ FP-1, CAL PDZ FP-2)
CN(C)c1ccc(S(=O)(=O)N2CCCCC2)cc1NC(=O)CN1C(=O)NC2(CCCC2)C1=O	Arrestin-AP2 inh 54 | Arr AP2 CP1 inactive | GST GSH counter inactive
NC(=O)SCC(=O)Nc1cccc(Cl)c1	Arrestin-AP2 inh 82 | Arr AP2 CP1 inactive | GST GSH counter inactive
O=C(c1cc2ccccc2o1)N1CCCCCC1	none
CCOC(=O)C1=C(C(=O)OCC)C2N(Cc3ccc(C#N)cc3)c3ccccc3[C@@]23C[C@@H](C(=O)OC)N(S(=O)(=O)c2ccc(C)cc2)C3=N1 (stereo not given in full)	none (no result: Arrestin-AP2 inh, CAL PDZ FP-1, CAL PDZ FP-2)
Cc1cccc(NC(=O)Nc2cnccn2)c1	none | Arr AP2 CP1 inactive | GST GSH counter inactive
COC(=O)[C@]12CCCCC=C1N(Cc1ccc(OC)cc1)C(=O)[C@@H]2CC(=O)NCc1ccccc1	none (no result: Arrestin-AP2 inh, CAL PDZ FP-1, CAL PDZ FP-2)
Cc1c(C(=O)NC(C)c2ccccn2)oc2c(Cl)cccc12 (stereo not given)	Arrestin-AP2 inh 74 | Arr AP2 CP1 inactive | GST GSH counter inactive
CCCCNC(=S)N/N=C/c1ccc(OCC(=O)Nc2c(C)cc(C)cc2C)c(OC)c1	Arrestin-AP2 inh 103 | Arr AP2 CP1 inactive | GST GSH counter inactive
Cc1cnc(NC(=O)c2ccc3c(c2)C(=O)N(Cc2ccco2)C3=O)s1	none
COc1cccc(-n2c(-c3ccco3)nc3nc4ccccc4nc32)c1	Arrestin-AP2 inh 75.3 | Arr AP2 CP1 64.8 | GST GSH counter 174.4
COc1ccc(NC(=O)CC(C)CC(=O)NCc2ccccc2)c(OC)c1 (stereo not given)	Arrestin-AP2 inh 62 (no result: CAL PDZ FP-1) | Arr AP2 CP1 inactive | GST GSH counter inactive
Cn1cccc1C(=O)N1CCN(S(=O)(=O)c2cccc3ccccc23)CC1	none (no result: Arrestin-AP2 inh, CAL PDZ FP-1, CAL PDZ FP-2)
Clc1ccc(OCc2nnnn2-c2ccccc2)cc1	Arrestin-AP2 inh 73 | Arr AP2 CP1 inactive | GST GSH counter inactive
Cc1ccccc1C(=O)Nc1nnc(-c2cccnc2)o1	Arrestin-AP2 inh 60 | Arr AP2 CP1 inactive | GST GSH counter inactive
